M5 ag = CHRM5 agonism in calcium assay | CHO-K1 hM5 cells, Fluo-8 calcium fluorescence; 0% DMSO wells, 100% maximal acetylcholine response | activation, % at 3 µM | hit rate 0.19% among 360,000 | AID 624037;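 active means activation above the run's mean over test compounds plus 3 SD, cut at about 23% in these data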;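 further: signal is peak over basal fluorescence ratio across the kinetic read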
M5 antag = CHRM5 antagonism in calcium assay | CHO-hM5 cells, Fluo-8 calcium fluorescence, ACh EC80 | AID 624040 | P08912 | hit rate 0.59% among 360,000 | inhibition, % at 3 µM;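 active means inhibition above a per-plate cutoff, the mean of that plate's test compounds plus 3 SD, cut at about 27% in these data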;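 further: 0% = acetylcholine EC80 with DMSO and 100% = DMSO without agonist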
M4 ag = CHRM4 agonism in calcium assay; hit rate 0.14% among 360,000; activation, % at 3 µM; AID 624127; P08173; CHO-K1 hM4/Gqi5, Fluo-8 calcium fluorescence; vehicle 0%, full acetylcholine response 100%;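 active means activation above the run mean over all test wells plus 3 SD, cut at about 32% in these data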;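 further: peak over basal fluorescence ratio per well then scaled between controls; 0% = DMSO wells and 100% = acetylcholine at EC100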
Target sequence (P08173 whole entry, looked up): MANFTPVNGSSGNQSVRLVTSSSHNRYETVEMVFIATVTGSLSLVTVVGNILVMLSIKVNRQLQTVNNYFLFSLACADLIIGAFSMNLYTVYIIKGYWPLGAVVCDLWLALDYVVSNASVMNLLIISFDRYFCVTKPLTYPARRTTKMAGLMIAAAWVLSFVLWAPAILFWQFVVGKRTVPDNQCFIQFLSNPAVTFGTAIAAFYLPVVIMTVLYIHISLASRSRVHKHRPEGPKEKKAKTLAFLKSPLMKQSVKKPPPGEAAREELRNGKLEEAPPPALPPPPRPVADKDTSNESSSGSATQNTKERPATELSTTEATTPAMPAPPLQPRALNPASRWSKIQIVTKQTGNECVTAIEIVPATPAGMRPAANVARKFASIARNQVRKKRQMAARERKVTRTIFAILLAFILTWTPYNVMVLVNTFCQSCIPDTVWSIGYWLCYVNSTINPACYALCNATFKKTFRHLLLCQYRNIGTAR
CHRM5 PAM = CHRM5 positive allosteric modulation; activation, % at 3 µM; hit rate 0.3% among 360,000; AID 624038; CHO-K1 hM5, Fluo-8 calcium, ACh EC20 PAM; 0% = ACh EC20, 100% = ACh EC100; P08912;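 active means activation above the run cutoff, the mean activation of all test compounds plus 3 SD, cut at about 18% in these data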
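Assay system: CHO-K1 hM5 cells. Also added: acetylcholine at EC20 concentration, added after compound. Dosing: 3 µM, single dose. Times: compound preincubation 140 s before EC20 acetylcholine addition. Signal: Fluo-8 calcium fluorescence. Measure: % activation relative to EC20 and EC100 ACh responses. Repeats: singlicate, one well per test compound.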
CHRM4 PAM = CHRM4 positive allosteric modulation | P08173 | CHO-K1 hM4/Gqi5, Fluo-8 calcium fluorescence, ACh EC20; 0% = ACh EC20, 100% = maximal ACh | activation, % at 3 µM | hit rate 0.4% among 360,000 | AID 624126;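 active means activation above its plate's cutoff, the mean activation of sample wells plus 3 SD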
M4 antag = antagonists of human muscarinic M4 receptor (CHRM4); inhibition, % at 3 µM; CHO-hM4 cells, ACh EC80, Fluo-8 calcium fluorescence; AID 624125; P08173; hit rate 0.73% among 360,000;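 active means inhibition above its plate's cutoff, the mean inhibition of sample wells plus 3 SD, cut at about 27% in these data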;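 further: 0% = acetylcholine EC80 with DMSO and 100% = DMSO without agonist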
Numbers without * were called inactive. Rows were chosen to be rich in hits. Some 1.8% of all compounds tested hit in one or more screens of this group.

SMILES	M5 ag	M5 antag	M4 ag	CHRM5 PAM	CHRM4 PAM	M4 antag
CC(=NNc1nc2ccccc2s1)c1ncccn1	11	16	12	1	0	48*
COc1cccc(N2CCN(C(=S)Nc3cc(C)cc(C)c3)CC2)c1	1	-7	2	3	16	-7
COc1ccc(-c2csc(NC(=O)c3ccccc3NS(=O)(=O)c3ccc(C)cc3)n2)cc1	2	33*	13	-19	-28	19
C=CCOc1ccc(/C=C/C(=O)OCC(=O)N(C)C2CCS(=O)(=O)C2)cc1 (stereo unspecified)	0	13	3	-6	4	3
CCCCCN1C=CC=C/C1=C\C=C(C#N)C#N	10	-1	4	-3	-11	14
O=[N+]([O-])c1cccc(-c2cc3cccc[n+]3cc2-c2cccc([N+](=O)[O-])c2)c1	-3	7	0	-3	2	0
CCOc1ccc(/C=C/C(=O)c2c(O)c3ccccc3oc2=O)cc1	-2	2	0	-1	2	14
COc1ccc(CNC(=O)c2sc(=O)n(Cc3ccc(-c4ccccc4)cc3)c2C)cc1OC	8	30*	21	-24	-4	-1
Cc1cc2oc(C(=O)NCc3ccccc3)cc(=O)c2cc1C	-8	97*	1	-22	-18	98*
Cc1cc(C)n2nc(-c3ccc(Br)cc3)cc2n1	-2	-1	2	0	18*	1
COc1ccc(NC(=O)c2c(F)cccc2Cl)cc1S(=O)(=O)N1CCOCC1	3	-4	6	13	-1	-12
CC1(C(=O)Nc2ccc3c(c2)OCCO3)CCN1C(=O)Cc1ccc(-c2ccccc2)cc1 (stereo unspecified)	6	30*	10	-14	-4	15
Cc1ccc(S(=O)(=O)CCc2nc3ccccc3[nH]2)cc1	0	10	2	-1	-6	1
CC(C)C(OC(=O)c1nsc(Cl)c1Cl)C(=O)NCC1CCCO1 (stereo unspecified)	-2	6	0	-3	-16	20
O=[N+]([O-])c1ccc(NC(=S)NCCc2ccc(Cl)cc2)cc1	3	27*	7	-17	-19	25
COc1ccc(C2c3[nH]c4ccccc4c3C[C@H]3C(=O)N(C4CCN(Cc5ccccc5)CC4)CC(=O)N23)c(OC)c1 (stereo partly specified)	-4	6	5	-4	-15	27*
Cc1ccc(CNC(=O)COC(=O)c2ccc(Cl)c(N)c2)cc1	-1	2	2	-8	-11	6
Fc1c(F)c(F)c(/C=N/NC(=S)Nc2cccnc2)c(F)c1F	-2	-6	3	7	19*	-9
COc1ccc(C(=O)/C=C/c2ccc3c(c2)OCCO3)cc1	-5	2	2	-3	-12	16
CC1CCCC(NC(=S)Nc2ccc(SC(F)F)cc2)C1C (stereo unspecified)	3	31*	10	-16	-14	13
COc1ccc(CN2CCc3c([nH]c4ccccc34)C2)c(OC)c1C	-11	17	1	-2	-1	2
O=C1c2cccnc2C(=O)N1Cc1ccc(S(=O)(=O)NCc2ccco2)s1	-5	11	1	1	-11	-20
Cc1ccc(C(=O)C2C(=O)c3ccccc3C2=O)cc1	1	-2	1	5	6	-10
O=[N+]([O-])c1ccc2c(c1)C(O)n1nc(-c3ccc(Cl)cc3Cl)nc1S2 (stereo unspecified)	-3	0	1	25*	7	-18
CCc1cccc(C)c1NC(=O)c1ccccc1	0	16	10	-13	-11	5
CC(C)(C)c1cnnn1-c1cccc([N+](=O)[O-])c1	1	7	2	-1	5	-2
COc1ccc(/C=C2\SC(=S)N(CCC(=O)N(CCO)Cc3ccccc3)C2=O)cc1OC	-2	-5	5	8	37*	17
C=CCn1c(=N)n(CC(O)c2ccco2)c2ccccc21 (stereo unspecified)	-2	8	1	29*	17*	14
O=C(NC1CCC(CC2CCC(NC(=O)C(Cl)Cl)CC2)CC1)C(Cl)Cl (stereo unspecified)	-1	6	1	-3	-6	7
